# Experimental data taken from ChEMBL document CHEMBL1145335, “Nonpeptide inhibitors of measles virus entry” (J Med Chem, 2006).
# Calls of active or inactive are those of the source. The rule behind the calls is not given here.
# What was measured:
# Vero [1] = experiment: Selectivity index, CC50 for Vero-CD150w cells/IC50 for Measles virus Edmonston; assay type: functional
# Procedure, shortened: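 Ratio of CC50 to IC50. CC50: 2-fold dilutions from 600 µM, 36–40 h exposure, proliferation read-out, two independent replicates. IC50: suppression of cytopathicity at MOI 0.2 pfu/cell, 96 h, proliferation read-out, from dose-response curves of replicate averages.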
# Vero [2] = experiment: Cytotoxicity against Vero-CD150w cells; assay type: functional; conditions: Chlorocebus sabaeus
# Procedure, shortened: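 Uninfected cells were exposed to 2-fold compound dilutions from 600 µM down to 2.3 µM for 36 to 40 h. Remaining proliferation was then measured over 1 h by nonradioactive proliferation assay. CC50 comes from two independent replicates.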
# Measles morbillivirus [3] = experiment: Antiviral activity against wild type Measles virus Edmonston in Vero-CD150w cells by cytopathicity assay; assay type: functional, organism-based
# Procedure, shortened: (§1)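 Cells infected with MV Edmonston at MOI 0.2 pfu/cell in the presence of 2-fold compound dilutions, starting at 75–300 µM and ending at 0.3–1.2 µM. Two to four replicates per concentration; DMSO ≤0.1% with matched DMSO controls. Virus-induced cytopathicity was read at 96 h post-infection by nonradioactive proliferation assay. IC50 was taken from dose-response curves of replicate averages.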
# Measles morbillivirus [4] = experiment: Antiviral activity against wild type Measles virus Edmonston in Vero-CD150w cells at >75 uM by cytopathicity assay; assay type: functional, organism-based; procedure, shortened: as §1
# Measles morbillivirus [5] = experiment: Antiviral activity against Measles virus variant in Vero-CD150w cells by cytopathicity assay; assay type: functional, organism-based
# Procedure, shortened: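 MV variant carrying an F-protein point mutation at position 462. Cells infected at MOI 0.2 pfu/cell with 2-fold compound dilutions starting at 75–300 µM, in 2–4 replicates, with DMSO at most 0.1% and DMSO-matched controls. Cytopathicity quantified at 96 h post-infection by a nonradioactive proliferation assay. IC50 taken from dose-response curves of replicate averages.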
# Measles morbillivirus [6] = experiment: Antiviral activity against wild type Measles virus Edmonston in Vero-CD150w cells upto 100 uM by cytopathicity assay; assay type: functional, organism-based; procedure, shortened: as §1
# [7] = Measles morbillivirus, Edmonston, Vero-CD150w, read-out: IC50
SMILES,Selectivity index (Vero [1]),CC50 (Vero [2]) [µM],IC50 (Measles morbillivirus [3]; [7]) [µM],Activity (Measles morbillivirus [4]),IC50 (Measles morbillivirus [3]; vero-cd150w),IC50 (Measles morbillivirus [5]) [µM],Activity (Measles morbillivirus [6])
O=C(Cc1ccccc1)Nc1cccc(O)c1,>24,> 600,25,–,–,–,–
O=C(Cc1ccccc1F)Nc1cccc([N+](=O)[O-])c1,–,–,–,inactive,–,–,–
Nc1ccc(NC(=O)COc2ccccc2)c(O)c1,–,–,–,–,Not Active,–,–
O=C(Cc1ccccc1)Nc1cccc([N+](=O)[O-])c1,>71,> 600,8.5,–,–,–,–
O=C(Cc1ccccc1)Nc1ccc(F)cn1,>6,> 600,109,–,–,–,–
NC(=O)c1ccc([N+](=O)[O-])cc1NC(=O)Cc1ccccc1,108,325,3,–,–,> 150,–
NC(=O)c1cc(N)cc(NC(=O)Cc2ccccc2)c1,>33,> 600,18,–,–,–,–
O=C(COc1ccccc1)Nc1ccc([N+](=O)[O-])cc1O,–,> 600,> 100,–,–,–,–
O=C(Cc1ccccc1)Nc1ccccc1[N+](=O)[O-],–,> 600,> 100,–,–,–,–
Nc1cc(NC(=O)Cc2ccccc2)cc(C(=O)O)c1,>11,> 600,55,–,–,–,–
O=C(COc1ccccc1)Nc1cc([N+](=O)[O-])ccc1O,<6,600,> 100,–,–,–,–
Nc1ccc2oc(Cc3ccccc3)nc2c1,>10,> 600,55,–,–,> 150,–
O=C(Cc1ccccc1)Nc1cc(C(=O)O)cc([N+](=O)[O-])c1,>120,> 600,5,–,–,> 150,–
O=C(Cc1ccccc1)Nc1ccc(O)c([N+](=O)[O-])c1,>10,> 600,63,–,–,–,–
O=C(Cc1ccccc1)Nc1ccc([N+](=O)[O-])cc1,34,550,16,–,–,–,–
COC(=O)c1cc(NC(=O)Cc2ccccc2)cc([N+](=O)[O-])c1,110,440,4,–,–,> 150,–
O=C(Cc1ccccc1)Nc1ccccc1O,40,525,13,–,–,> 150,–
Nc1ccc(NC(=O)Cc2ccccc2)c(O)c1,>8,> 600,75,–,–,–,–
O=C(Cc1ccc(I)cc1)Nc1cccc([N+](=O)[O-])c1,–,–,> 75,–,–,–,–
O=C(Cc1cccc(F)c1)Nc1cccc([N+](=O)[O-])c1,–,–,47,–,–,–,–
Nc1ccc(CO)c(NC(=O)Cc2ccccc2)c1,–,–,–,–,–,–,inactive
Nc1ccc(NC(=O)Cc2ccccc2)cc1,>4,> 600,135,–,–,–,–
O=C(Cc1ccccc1)Nc1ccccc1C(=O)O,>10,> 600,60,–,–,–,–
Nc1cc(C(=O)NCc2ccccc2)cc([N+](=O)[O-])c1,–,–,23,–,–,–,–

SMILES,Selectivity index (Vero [1]),CC50 (Vero [2]) [µM],IC50 (Measles morbillivirus [3]; [7]) [µM],Activity (Measles morbillivirus [4]),IC50 (Measles morbillivirus [3]; vero-cd150w),IC50 (Measles morbillivirus [5]) [µM],Activity (Measles morbillivirus [6])
O=C(Cc1ccccc1)Nc1ccc(F)c([N+](=O)[O-])c1,<5,450,> 100,–,–,–,–
N#Cc1cccc(NC(=O)Cc2ccccc2)c1,>92,> 600,6.5,–,–,> 150,–
O=C(Cc1ccccn1)Nc1cccc([N+](=O)[O-])c1,–,–,> 75,–,–,–,–
O=C(Cc1cccc(I)c1)Nc1cccc([N+](=O)[O-])c1,–,–,> 300,–,–,–,–
COc1cccc(CC(=O)Nc2cc([N+](=O)[O-])ccc2O)c1,–,> 600,> 100,–,–,–,–
O=C(Cc1ccc(F)cc1)Nc1cccc([N+](=O)[O-])c1,–,–,9,–,–,–,–
O=C(Cc1ccccc1)Nc1cc(CO)cc([N+](=O)[O-])c1,>100,> 600,6,–,–,> 150,–
O=C(Cc1ccccc1)Nc1cc(NO)cc([N+](=O)[O-])c1,54,325,6,–,–,> 75,–
O=C(Cc1ccccc1)Nc1cc([N+](=O)[O-])ccc1OC(=O)Cc1ccccc1,1,75,68,–,–,–,–
COc1ccc(CC(=O)Nc2cc([N+](=O)[O-])ccc2O)cc1,<6,600,> 100,–,–,–,–
Nc1cc(NC(=O)Cc2ccccc2)cc([N+](=O)[O-])c1,>55,> 600,11,–,–,> 150,–
O=[N+]([O-])c1ccc(O)c(NS(=O)(=O)Cc2ccccc2)c1,–,–,> 300,–,–,–,–
O=C(Cc1ccncc1)Nc1cccc([N+](=O)[O-])c1,–,–,> 75,–,–,–,–
O=C(Cc1cccnc1)Nc1cccc([N+](=O)[O-])c1,–,–,> 75,–,–,–,–
O=C(Cc1ccccc1)Nc1cc(C(F)(F)F)ccc1O,–,> 600,> 100,–,–,–,–
Nc1cc(N)cc(NC(=O)Cc2ccccc2)c1,–,–,> 100,–,–,–,–
O=C(Cc1ccccc1)Nc1cc([N+](=O)[O-])cc([N+](=O)[O-])c1,>20,> 600,30,–,–,> 150,–
NC(=O)c1cc(NC(=O)Cc2ccccc2)cc([N+](=O)[O-])c1,46,170,3.7,–,–,> 75,–
Nc1cc(CO)cc(NC(=O)Cc2ccccc2)c1,–,–,–,–,–,–,inactive
O=C(Cc1ccccc1)Nc1cc([N+](=O)[O-])ccc1O,10,450,47,–,–,–,–
COC(=O)c1ccc(O)c(NC(=O)Cc2ccccc2)c1,>9,> 600,66,–,–,–,–
O=C(Cc1ccccc1I)Nc1cccc([N+](=O)[O-])c1,–,–,> 300,–,–,–,–
Nc1cccc(NC(=O)Cc2ccccc2)c1,>32,> 600,19,–,–,> 150,–
NC(=O)c1ccc(O)c(NC(=O)Cc2ccccc2)c1,>5,> 600,127,–,–,–,–
